# “Also recorded” adds a separate entry of the source.
# How the values were obtained:
# [1] = system: cloned human dopamine receptor subtypes, serotonin receptor subtypes, alpha-adrenergic receptors, and opioid receptors; assay: CNS receptor screening, NIMH PDSP primary binding assays; settings: 10 μM
# rats = assay: Rat forced swim test; assay type: in vivo; settings: 10 mg/kg i.p., sub-chronic, 1 h before test, compared to vehicle
# In short: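 Male Sprague-Dawley rats (200–225 g), naive, used once, tested in cylinders of 24–25 °C water, 22 cm deep. A 15 min pretest was followed 24 h later by a 5 min test. Dosing was i.p. in 10% β-hydroxypropyl cyclodextrin (2 mL/kg), 15 min after pretest and 1 h before test. Imipramine 15 mg/kg was the reference. Blinded video immobility scoring, one-way ANOVA.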
# [2] = biological target: dopamine transporter (DAT) (Rattus norvegicus, UniProt P23977); assay: Inhibition of [3H]dopamine uptake by DAT in rat striatum; assay type: biochemical
# Sequence of dopamine transporter (DAT) (P23977 whole entry): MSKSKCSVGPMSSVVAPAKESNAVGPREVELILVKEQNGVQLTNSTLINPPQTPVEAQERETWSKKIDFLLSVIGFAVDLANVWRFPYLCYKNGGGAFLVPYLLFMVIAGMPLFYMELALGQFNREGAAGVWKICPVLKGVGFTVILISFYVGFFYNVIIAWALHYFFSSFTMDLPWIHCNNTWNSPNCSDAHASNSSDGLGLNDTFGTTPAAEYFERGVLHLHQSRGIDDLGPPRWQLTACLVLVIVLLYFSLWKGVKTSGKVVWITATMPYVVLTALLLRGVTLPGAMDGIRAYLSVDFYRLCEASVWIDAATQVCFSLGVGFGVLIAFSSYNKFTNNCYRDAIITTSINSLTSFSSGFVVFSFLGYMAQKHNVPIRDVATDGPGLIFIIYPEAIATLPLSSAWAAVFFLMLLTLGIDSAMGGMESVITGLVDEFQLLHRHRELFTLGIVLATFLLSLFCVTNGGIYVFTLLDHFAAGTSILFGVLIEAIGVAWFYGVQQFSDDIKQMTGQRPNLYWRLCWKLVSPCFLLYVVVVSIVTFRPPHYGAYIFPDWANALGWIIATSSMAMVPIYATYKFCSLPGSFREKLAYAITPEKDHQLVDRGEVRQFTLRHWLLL
# [3] = biological target: serotonin transporter (SERT) (Rattus norvegicus, UniProt P31652); assay: Inhibition of [3H]serotonin uptake by SERT in rat cerebral cortex; assay type: biochemical
# Sequence of serotonin transporter (SERT) (P31652 whole entry): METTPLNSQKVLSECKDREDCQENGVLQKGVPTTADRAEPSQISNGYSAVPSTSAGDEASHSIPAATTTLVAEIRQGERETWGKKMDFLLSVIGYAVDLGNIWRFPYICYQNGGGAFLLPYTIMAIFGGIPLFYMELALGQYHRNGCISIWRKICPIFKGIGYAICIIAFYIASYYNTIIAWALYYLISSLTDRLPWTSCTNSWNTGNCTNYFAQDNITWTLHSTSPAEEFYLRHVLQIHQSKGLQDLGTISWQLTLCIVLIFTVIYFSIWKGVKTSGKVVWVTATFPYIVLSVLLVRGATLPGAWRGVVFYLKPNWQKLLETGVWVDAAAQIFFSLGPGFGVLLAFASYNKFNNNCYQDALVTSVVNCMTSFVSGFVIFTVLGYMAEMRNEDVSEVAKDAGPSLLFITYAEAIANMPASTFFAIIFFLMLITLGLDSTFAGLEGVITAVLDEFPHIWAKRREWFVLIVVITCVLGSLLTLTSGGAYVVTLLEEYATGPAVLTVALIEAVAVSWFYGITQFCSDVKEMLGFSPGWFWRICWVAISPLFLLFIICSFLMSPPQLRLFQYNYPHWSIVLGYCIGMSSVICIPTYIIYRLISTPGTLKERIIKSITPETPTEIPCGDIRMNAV
"Inhibition in CNS receptor screening, majority of the receptor target sites [1]","Inhibition in CNS receptor screening, a few other target sites ([1]; only marginally so in some cases)",Ki [2] [nM],Ki [3] [nM],SMILES,Effect on duration of immobility in the forced swimming test (rats)
less than 50%,greater than 50%,,,"Oc1cccc(CN[C@H]2CC[C@@H](C(c3ccccc3)c3ccccc3)OC2)c1 [Compound 10f, 3-((((3S,6S)-6-benzhydryltetrahydro-2H-pyran-3-yl)amino)methyl)phenol]",significant reduction of immobility; also recorded: high efficacy in reducing immobility; also recorded: more efficacious than imipramine
,,15.9,12.9,"c1ccc(C(c2ccccc2)[C@@H]2CC[C@H](NCc3cccs3)CO2)cc1 [Compound 10g, (3S,6S)-6-benzhydryl-N-(thiophen-2-ylmethyl)tetrahydro-2H-pyran-3-amine]",
